Measured values reported in ChEMBL document CHEMBL1136468, “B-ring unsaturated estrogens: biological evaluation of 17alpha-Dihydroequilein and novel B-Nor-6-thiaequilenins as tissue selective estrogens” (Bioorg Med Chem Lett, 2003).

Experiments:
Estrogen receptor beta = Estrogen receptor beta (Homo sapiens, UniProt Q92731); test: Binding affinity against human estrogen receptor beta
How it was run: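 Competitive binding to human ERβ, reported as Ki (nM). Compounds generally run in duplicate; minimum significant ratio for the binding assay is 2-fold.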

Estrogen receptor = molecular target: T1, Estrogen receptor (Homo sapiens, UniProt P03372); test: Binding affinity against human estrogen receptor alpha
T1 sequence (P03372 whole entry): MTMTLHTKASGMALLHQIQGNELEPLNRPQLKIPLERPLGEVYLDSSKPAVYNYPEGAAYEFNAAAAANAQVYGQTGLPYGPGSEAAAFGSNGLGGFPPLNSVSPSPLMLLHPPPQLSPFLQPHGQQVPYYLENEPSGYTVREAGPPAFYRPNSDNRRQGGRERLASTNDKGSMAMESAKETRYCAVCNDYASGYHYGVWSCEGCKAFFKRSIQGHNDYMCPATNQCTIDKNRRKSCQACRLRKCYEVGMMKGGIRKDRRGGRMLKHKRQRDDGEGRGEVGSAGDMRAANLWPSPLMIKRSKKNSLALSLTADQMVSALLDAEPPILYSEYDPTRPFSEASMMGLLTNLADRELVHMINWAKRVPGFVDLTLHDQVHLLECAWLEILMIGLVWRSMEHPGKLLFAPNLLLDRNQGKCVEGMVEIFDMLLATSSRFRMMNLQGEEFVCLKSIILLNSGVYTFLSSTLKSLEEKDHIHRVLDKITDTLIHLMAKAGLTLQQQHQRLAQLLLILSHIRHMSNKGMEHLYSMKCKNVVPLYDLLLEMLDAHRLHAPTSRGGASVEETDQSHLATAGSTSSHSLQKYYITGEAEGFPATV

Rattus norvegicus [1] = test: Bone density at proximal metaphysis of excised femur in ovariectomized (OVX) rats at 0.01 mg/kg dose; assay type: functional
How it was run: (§1)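 Six-month-old ovariectomized rats were dosed orally for 5 weeks. Bone density was measured at the proximal metaphysis of the excised femur. Percent protection was calculated for each animal as (BMD test − BMD OVX)/(BMD sham − BMD OVX) × 100. Statistics used one-way ANOVA with p < 0.05.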

Rattus norvegicus [2] = test: (§2) Percent decrease in serum cholesterol in ovariectomized (OVX) rats at 10 mg/kg dose; assay type: functional; design: scale not given: the % may be the effect or the level left
How it was run: (§3)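 Six-month-old ovariectomized rats were dosed orally for 5 weeks, and total serum cholesterol was measured against OVX controls. Groups were compared by one-way ANOVA with p < 0.05.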

Rattus norvegicus [3] = test: Bone density at proximal metaphysis of excised femur in ovariectomized (OVX) rats at 10.00 mg/kg dose; assay type: functional; how it was run: as §1
Rattus norvegicus [4] = test: as §2; assay type: functional; how it was run: as §3
Rattus norvegicus [5] = test: Bone density at proximal metaphysis of excised femur in ovariectomized (OVX) rats at 1.00 mg/kg dose; assay type: functional; how it was run: as §1
Rattus norvegicus [6] = test: (§4) Percent decrease in serum cholesterol in ovariectomized (OVX) rats at 0.10 mg/kg dose; assay type: functional; conditions: dose 0.1 mg/kg; how it was run: as §3
Rattus norvegicus [7] = species: Rattus norvegicus; test: Effective dose in rat; assay type: functional
Rattus norvegicus [8] = test: Bone density at proximal metaphysis of excised femur in ovariectomized (OVX) rats at 0.1 mg/kg dose; assay type: functional; how it was run: as §1
Rattus norvegicus [9] = test: as §4; design: scale not given: the % may be the effect or the level left; conditions: dose 0.1 mg/kg

Chain of Estrogen receptor beta (Q92731 whole entry): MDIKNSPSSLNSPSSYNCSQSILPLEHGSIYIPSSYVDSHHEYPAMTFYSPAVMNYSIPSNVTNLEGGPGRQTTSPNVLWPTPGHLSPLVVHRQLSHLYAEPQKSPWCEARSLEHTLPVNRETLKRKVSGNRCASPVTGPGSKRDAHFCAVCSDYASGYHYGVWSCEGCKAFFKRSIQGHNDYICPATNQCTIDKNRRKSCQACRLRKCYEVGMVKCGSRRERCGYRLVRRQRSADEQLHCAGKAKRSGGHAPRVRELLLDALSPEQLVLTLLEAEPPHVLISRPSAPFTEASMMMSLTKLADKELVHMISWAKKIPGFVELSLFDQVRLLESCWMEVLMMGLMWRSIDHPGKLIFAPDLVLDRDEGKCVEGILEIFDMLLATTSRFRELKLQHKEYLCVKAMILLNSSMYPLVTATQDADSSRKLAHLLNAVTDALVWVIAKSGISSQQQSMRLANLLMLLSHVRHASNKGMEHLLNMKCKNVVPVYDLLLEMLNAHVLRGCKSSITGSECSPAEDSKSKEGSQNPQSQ

| SMILES | Ki (Estrogen receptor beta) | Ki (Estrogen receptor) | also measured |
| --- | --- | --- | --- |
| C[C@]12CCc3c(sc4cc(O)ccc34)[C@H]1CC[C@@H]2O | 47 nM | 10 nM | – |
| C[C@]12CCc3c(ccc4cc(O)ccc34)[C@@H]1CC[C@H]2O | 24 nM | – | Protection (Rattus norvegicus [1]): 6.1%; Activity (Rattus norvegicus [2]): 93.8%; Protection (Rattus norvegicus [3]): 119%; Decrease (Rattus norvegicus [4]): 93.8%; Protection (Rattus norvegicus [5]): 59.5%; Decrease (Rattus norvegicus [6]): 66.3%; ED50 (Rattus norvegicus [7]): < 0.1 mg/kg; Protection (Rattus norvegicus [8]): 26.5% |
| C[C@]12CCc3c(sc4cc(O)ccc34)[C@@H]1CC[C@@H]2O | 11 nM | 4 nM | – |
| C[C@]12CCc3c(sc4cc(O)ccc34)[C@@H]1CC[C@H]2O | 73 nM | 23 nM | – |
| C[C@@]12CCc3c(sc4cc(O)ccc34)[C@@H]1CC[C@H]2O | 120 nM | 24 nM | – |
| C[C@@]12CCc3c(sc4cc(O)ccc34)[C@H]1CC[C@H]2O | 17 nM | 13 nM | – |
| C#C[C@]1(O)CC[C@H]2[C@@H]3CCc4cc(O)ccc4[C@H]3CC[C@@]21C [ETHINYL ESTRADIOL] | – | – | Decrease (Rattus norvegicus [6]): 83.3%; Activity (Rattus norvegicus [9]): 83.3% |
